Data taken from ChEMBL document CHEMBL1938393, “Multiparameter exploration of piperazine derivatives as δ-opioid receptor agonists for CNS indications” (Bioorg Med Chem Lett, 2012).

What was measured:
[1] = target: Voltage-gated inwardly rectifying potassium channel KCNH2 (Homo sapiens, UniProt Q12809); assay: Inhibition of human Erg
[2] = Intrinsic clearance in human liver microsomes; type: ADME, Microsome; conditions: read-out: CLH
MDR1 (P-gp), human = assay: Apparent permeability across apical to basolateral side in MDCK cells transfected with human MDR1 gene; type: ADME, cell-based, Canis lupus familiaris; conditions: dog
Summary of the method: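 Transport assay on MDCK cell monolayers transfected with the human MDR1 gene; flux measured in the apical-to-basolateral direction.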

HEK293 = assay: Selectivity ratio of IC50 for mu-opioid receptor overexpressed in human HEK293 cells to IC50 for delta-opioid receptor overexpressed in human HEK293 cells; type: cell-based
[3] = target: Delta-type opioid receptor (Homo sapiens, UniProt P41143); assay: Displacement of [I125]deltorphin from delta-opioid receptor overexpressed in human HEK293 cells; type: cell-based
Delta-type opioid receptor, sequence (P41143 whole entry): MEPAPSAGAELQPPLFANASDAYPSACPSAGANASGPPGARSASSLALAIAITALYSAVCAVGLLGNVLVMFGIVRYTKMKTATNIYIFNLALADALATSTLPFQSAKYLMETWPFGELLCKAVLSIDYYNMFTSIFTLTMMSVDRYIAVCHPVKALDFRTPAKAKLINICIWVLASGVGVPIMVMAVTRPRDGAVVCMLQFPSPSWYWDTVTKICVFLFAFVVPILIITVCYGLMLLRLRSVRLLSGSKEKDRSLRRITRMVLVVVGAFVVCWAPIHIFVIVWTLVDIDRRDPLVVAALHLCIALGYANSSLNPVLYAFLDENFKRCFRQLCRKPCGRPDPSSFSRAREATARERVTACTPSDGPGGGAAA

Voltage-gated inwardly rectifying potassium channel KCNH2, sequence (Q12809 whole entry): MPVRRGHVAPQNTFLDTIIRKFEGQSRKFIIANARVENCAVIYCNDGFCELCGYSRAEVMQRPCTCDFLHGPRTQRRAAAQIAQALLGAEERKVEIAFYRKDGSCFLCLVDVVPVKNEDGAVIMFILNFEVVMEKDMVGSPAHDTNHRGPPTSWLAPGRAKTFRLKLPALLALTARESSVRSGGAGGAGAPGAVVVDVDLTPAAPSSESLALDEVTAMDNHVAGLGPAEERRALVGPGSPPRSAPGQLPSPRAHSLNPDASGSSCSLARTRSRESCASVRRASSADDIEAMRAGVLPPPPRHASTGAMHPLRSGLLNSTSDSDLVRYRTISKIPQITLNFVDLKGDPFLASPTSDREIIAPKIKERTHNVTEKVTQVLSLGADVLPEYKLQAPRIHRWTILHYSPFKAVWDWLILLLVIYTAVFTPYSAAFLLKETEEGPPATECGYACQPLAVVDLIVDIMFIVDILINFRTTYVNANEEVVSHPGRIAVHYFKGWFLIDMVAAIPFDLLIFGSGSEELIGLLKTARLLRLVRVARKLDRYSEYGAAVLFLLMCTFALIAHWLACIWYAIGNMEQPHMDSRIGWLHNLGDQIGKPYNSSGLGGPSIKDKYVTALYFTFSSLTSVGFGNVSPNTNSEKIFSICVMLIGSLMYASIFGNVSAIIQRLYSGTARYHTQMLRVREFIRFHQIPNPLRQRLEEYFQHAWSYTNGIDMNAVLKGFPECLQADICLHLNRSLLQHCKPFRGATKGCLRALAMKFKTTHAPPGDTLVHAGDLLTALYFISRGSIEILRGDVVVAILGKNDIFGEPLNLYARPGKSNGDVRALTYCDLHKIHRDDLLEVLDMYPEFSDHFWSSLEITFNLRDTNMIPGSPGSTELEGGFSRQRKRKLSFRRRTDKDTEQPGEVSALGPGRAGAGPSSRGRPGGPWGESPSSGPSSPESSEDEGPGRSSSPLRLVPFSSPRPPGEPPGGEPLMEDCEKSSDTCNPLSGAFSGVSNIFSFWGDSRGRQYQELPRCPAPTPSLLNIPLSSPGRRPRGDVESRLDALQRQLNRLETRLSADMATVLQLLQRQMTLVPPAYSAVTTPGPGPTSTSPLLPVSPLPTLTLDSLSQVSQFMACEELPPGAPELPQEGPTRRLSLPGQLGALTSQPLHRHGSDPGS

| Structure (SMILES) | IC50 [1] | microsomal CLint [2] | Papp A→B (MDR1 (P-gp), human) | Ratio IC50 (HEK293) | IC50 [3] |
| --- | --- | --- | --- | --- | --- |
| CCN(C)C(=O)c1ccc([C@H](c2ccccn2)N2CCN(Cc3ccccn3)CC2)cc1 | > 33000 nM | 20 µL/min/mg | 2.5 nm/s | > 1900 | 5.2 nM |
| CCN(C)C(=O)c1ccc([C@H](c2cccnc2)N2CCN(Cc3cscn3)CC2)cc1 | – | 40 µL/min/mg | < 1 nm/s | – | 4.7 nM |
| CCN(C)C(=O)c1ccc([C@H](c2cccc(NC(=O)OC)c2)N2CCN(Cc3cscn3)CC2)cc1 | 17000 nM | 38 µL/min/mg | 1.2 nm/s | 15000 | 0.094 nM |
| CCN(CC)C(=O)c1ccc([C@H](c2cccc(NC(=O)OC)c2)N2CCN(Cc3cccnc3)CC2)cc1 | – | 110 µL/min/mg | 3 nm/s | – | – |
| CCN(C)C(=O)c1ccc([C@H](c2cccnc2)N2CCN(Cc3ccccn3)CC2)cc1 | 13000 nM | 33 µL/min/mg | 1.2 nm/s | > 5100 | 2 nM |
| CCOC(=O)Nc1ccccc1[C@@H](c1ccc(C(=O)N(CC)CC)cc1)N1CCN(Cc2cscn2)CC1 | – | 430 µL/min/mg | < 1 nm/s | – | – |
| O=C(Nc1cccc([C@@H](c2ccc(C(=O)N3CCC3)cc2)N2CCN(Cc3ccc(F)cc3)CC2)c1)C1CC1 | 3600 nM | 49 µL/min/mg | < 1 nm/s | 480 | 0.9 nM |
| CCN(CC)C(=O)c1ccc([C@H](c2cccc(NC(=O)C3CC3)c2)N2CCN(CCOC)CC2)cc1 | > 30000 nM | 26 µL/min/mg | < 1 nm/s | > 9400 | 1.1 nM |
| CCOC(=O)Nc1ccc([C@@H](c2ccc(C(=O)N(CC)CC)cc2)N2CCN(Cc3cscn3)CC2)cc1 | 7300 nM | 21 µL/min/mg | 1.3 nm/s | 2700 | 1.3 nM |
| CCOC(=O)Nc1cccc([C@@H](c2ccc(C(=O)N(C)CC)cc2)N2CCN(Cc3nc[nH]c3C)CC2)c1 | > 33000 nM | 17 µL/min/mg | < 1 nm/s | 14000 | 0.26 nM |
| CCN(C)C(=O)c1ccc([C@H](c2cccc(NC(=O)C3CC3)c2)N2CCN(Cc3nc(C)cs3)CC2)cc1 | 18000 nM | 160 µL/min/mg | – | < 100 | > 100 nM |
| CCN(C)C(=O)c1ccc([C@H](c2cccc(NC(=O)C3CC3)c2)N2CCN(CCCOC)CC2)cc1 | 13000 nM | < 4 µL/min/mg | – | 33 | 23 nM |
| CCN(CC)C(=O)c1ccc([C@H](c2cccc(NC(=O)C3CC3)c2)N2CCN(Cc3ccccn3)CC2)cc1 | 20000 nM | 260 µL/min/mg | – | > 120000 | 0.068 nM |
| CCN(C)C(=O)c1ccc([C@H](c2cccc(NC(=O)C3CCC3)c2)N2CCN(Cc3cccnc3)CC2)cc1 | 28000 nM | 85 µL/min/mg | < 1 nm/s | > 1500 | 6.6 nM |
| CCOC(=O)Nc1cccc([C@@H](c2ccc(C(=O)N(C)CC)cc2)N2CCN(Cc3c[nH]c(C)n3)CC2)c1 | > 33000 nM | < 4 µL/min/mg | < 1 nm/s | > 12000 | 0.7 nM |
| CCN(CC)C(=O)c1ccc([C@H](c2cccc(NC(=O)C3CC3)c2)N2CCN(Cc3ccc(F)cc3)CC2)cc1 | 11000 nM | 150 µL/min/mg | < 1 nm/s | 5200 | 0.29 nM |
| CCOC(=O)Nc1cccc([C@@H](c2ccc(C(=O)N3CCC3)cc2)N2CCN(Cc3cccnc3)CC2)c1 | 11000 nM | 53 µL/min/mg | 1.8 nm/s | > 2200 | 4.1 nM |
| CCOC(=O)Nc1ccccc1[C@@H](c1ccc(C(=O)N(CC)CC)cc1)N1CCN(Cc2ccccn2)CC1 | 9900 nM | 650 µL/min/mg | 4.3 nm/s | > 6000 | 1.4 nM |
| CN(CCO)C(=O)c1ccc([C@H](c2cccc(NC(=O)C3CC3)c2)N2CCN(Cc3ccc(F)cc3)CC2)cc1 | 15000 nM | 36 µL/min/mg | < 1 nm/s | 11000 | 0.27 nM |
| CCOC(=O)Nc1cccc([C@@H](c2ccc(C(=O)N(CC)CC)cc2)N2CCN(Cc3cscn3)CC2)c1 | 5400 nM | 210 µL/min/mg | < 1 nm/s | 6200 | 0.071 nM |
| CCN(CC)C(=O)c1ccc([C@H](c2cccc(NC(=O)OC)c2)N2CCN(Cc3cncs3)CC2)cc1 | – | 100 µL/min/mg | 2.2 nm/s | – | 0.35 nM |
